M5 antag: blocks acetylcholine activation of human M5 receptor; P08912; CHO-hM5 cells, Fluo-8 calcium fluorescence, ACh EC80; inhibition, % at 3 µM; hit rate 0.59% among 360,000;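 active = inhibition above a per-plate cutoff, the mean of that plate's test compounds plus 3 SD, cut at about 27% in these data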;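 also: 0% = acetylcholine EC80 with DMSO and 100% = DMSO without agonist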
M4 ag: CHRM4 agonism in calcium assay. activation, % at 3 µM. CHO-K1 hM4/Gqi5, Fluo-8 calcium fluorescence; vehicle 0%, full acetylcholine response 100%. hit rate 0.14% among 360,000. P08173;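 active = activation above the run mean over all test wells plus 3 SD, cut at about 32% in these data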;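 also: peak over basal fluorescence ratio per well then scaled between controls; 0% = DMSO wells and 100% = acetylcholine at EC100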
CHRM5 agonist: agonists of human muscarinic M5 receptor (CHRM5) | hit rate 0.19% among 360,000 | CHO-K1 hM5 cells, Fluo-8 calcium fluorescence; 0% DMSO wells, 100% maximal acetylcholine response | activation, % at 3 µM;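 active = activation above the run's mean over test compounds plus 3 SD, cut at about 23% in these data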;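 also: signal is peak over basal fluorescence ratio across the kinetic read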
CHRM4 antagonist: blocks acetylcholine activation of human M4 receptor | P08173 | CHO-hM4 cells, ACh EC80, Fluo-8 calcium fluorescence | inhibition, % at 3 µM | hit rate 0.73% among 360,000 | AID 624125;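 active = inhibition above its plate's cutoff, the mean inhibition of sample wells plus 3 SD, cut at about 27% in these data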;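 also: 0% = acetylcholine EC80 with DMSO and 100% = DMSO without agonist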
CHRM4 PAM: potentiates acetylcholine response at human M4 receptor; CHO-K1 hM4/Gqi5, Fluo-8 calcium fluorescence, ACh EC20; 0% = ACh EC20, 100% = maximal ACh; P08173; hit rate 0.4% among 360,000; AID 624126; activation, % at 3 µM;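 active = activation above its plate's cutoff, the mean activation of sample wells plus 3 SD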
CHRM5 PAM: potentiates acetylcholine response at human M5 receptor; hit rate 0.3% among 360,000; P08912; activation, % at 3 µM; CHO-K1 hM5, Fluo-8 calcium, ACh EC20 PAM; 0% = ACh EC20, 100% = ACh EC100;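 active = activation above the run cutoff, the mean activation of all test compounds plus 3 SD, cut at about 18% in these data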
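Assay system: CHO-K1 hM5 cells. Also added: acetylcholine at EC20 concentration, added after compound. Dosing: 3 µM, single dose. Times: compound preincubation 140 s before EC20 acetylcholine addition. Signal: Fluo-8 calcium fluorescence. Measure: % activation relative to EC20 and EC100 ACh responses. Repeats: singlicate, one well per test compound.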
Starred values were filed as active, the others as inactive. In the library only some 1.9% were active in any assay of this set; here they are far more common.

SMILES	M5 antag	M4 ag	CHRM5 agonist	CHRM4 antagonist	CHRM4 PAM	CHRM5 PAM
Cc1ccc(Nc2c(-c3ccc(N4CCOCC4)cc3)nc3cnccn23)cc1	-12	0	7	10	11	19*
COc1ccccc1CNC(=O)CN1C(=O)c2ccc([N+](=O)[O-])cc2C1=O	30*	4	-2	11	-9	-11
COc1ccc2nc(C)cc(Nc3ccc(C)cc3)c2c1	5	1	-3	-1	-5	-4
Cc1c(C(=O)NC2CCS(=O)(=O)C2)oc2ccccc12 (stereo not drawn)	27*	0	-3	1	-8	-4
Nc1cc(=O)[nH]c(SCC(=O)N2N=C(c3ccc4ccccc4c3)CC2c2ccccc2)n1 (stereo not drawn)	6	1	-4	36*	-10	-5
O=C(COC(=O)/C=C/c1ccc(S(=O)(=O)N2CCOCC2)cc1)NCc1ccc(Cl)cc1	-16	2	9	-16	17	19*
Cc1cc(OCC(=O)Nc2cccc(S(=O)(=O)N3CCCCC3)c2)ccc1Cl	14	5	2	4	-7	-15
CCCCN(CCCC)/C(N)=N/c1nc(C)cc(C)n1	5	1	-6	1	-1	-1
CC(=O)N1c2ccc(S(=O)(=O)N3CCC(C(=O)N4CCC(C)CC4)CC3)cc2CC1C (stereo not drawn)	3	2	-2	0	0	0
CCN1/C(=C/C(C)=O)Sc2ccc(OC)cc21	1	-1	-8	1	6	13
COC(=O)c1ccc(NC(=O)Nc2ccc([N+](=O)[O-])cc2)cc1	35*	18	4	14	-9	-23
Cc1nnc(SCC(=O)NNC(=O)c2ccco2)n1-c1ccccc1	-1	5	1	-6	15	7
NN=C1c2ccccc2C(=O)C1C(=O)C(c1ccccc1)c1ccccc1 (stereo not drawn)	38*	13	56*	22	-8	-24
CCNc1ccc2noc3c2c1C(=O)c1ccccc1-3	38*	46*	37*	24	-22	-16
COc1cc(CCC(=O)OCC(=O)Nc2ccc3c(c2)OCO3)cc(OC)c1OC	19	4	-1	4	-1	-6
OCc1ccnc2c(O)cccc12	1	1	0	1	7	22*
COc1cccc(C(c2nnnn2-c2c(C)cccc2C)N2CCN(C/C=C/c3ccccc3)CC2)c1OC (stereo not drawn)	4	0	-8	-26	-10	-22
CCOC(=O)c1cn(CC#N)c2cc(F)c(F)cc2c1=O	-4	2	-3	-9	24*	8
Cc1ccc(N2CCN(S(=O)(=O)c3cccs3)CC2C)cc1 (stereo not drawn)	6	4	-1	2	-4	0
CN1CCN(C2Cc3cc(Cl)ccc3Sc3cc(F)ccc32)CC1 (stereo not drawn)	59*	23	-18	94*	-64	-32
COc1cccc(OC)c1OCCCCCCN1CCN(C)CC1	2	1	-6	-7	2	1
Oc1c(Br)cc2oc3c(c2c1CNCc1ccccc1)CCCC3	-3	1	-3	-11	-7	-7
COc1cc(C(C)=O)ccc1OCCCOc1cccc2cccnc12	10	10	7	12	-11	-6
Cc1ccc(-c2csc(Nc3ccccn3)n2)cc1	-4	-1	10	-14	14*	14
CCCCCCc1nc2ccccc2c(=O)n1N	10	11	-1	8	-11	-12
CCOCCCNC(=O)C(c1ccc(C)cc1)N(Cc1ccc2c(c1)OCO2)C(=O)CNC(C)=O (stereo not drawn)	2	2	2	-2	24*	4
